RGS4 inh: inhibitors of human RGS4; B-score at 10 µM; 310,000 compounds, 0.45% hits; AID 463165; HEK293 M3R/RGS4 inducible, Fluo-4 calcium flux; active compounds read high; triggered by carbachol at its EC20; P49798;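 active = B-score, a plate-corrected calcium signal, over three deviations above library mean, with baseline fluorescence within five deviations of library mean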;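 note: RGS4 expression induced by doxycycline in cells with stable M3 receptor; B-score is computed from the integrated fluorescence ratio over baseline after carbachol; higher B-score means a larger calcium signal and so more RGS4 inhibition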
Target sequence (P49798 whole entry, looked up): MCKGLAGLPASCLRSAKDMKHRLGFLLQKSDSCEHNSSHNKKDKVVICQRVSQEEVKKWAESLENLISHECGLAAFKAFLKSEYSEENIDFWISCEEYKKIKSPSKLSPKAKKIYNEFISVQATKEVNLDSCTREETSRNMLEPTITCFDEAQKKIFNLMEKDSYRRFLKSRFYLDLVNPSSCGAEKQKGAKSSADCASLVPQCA
MrgX1 allo act: allosterically activates human MrgX1 receptor signaling | AID 588675 | MrgX1-HEK293, Fluo-4 calcium flux, FDSS; active compounds read high | 310,000 compounds, 0.63% hits | Q96LB2 | B-score at 10 µM;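 active = plate-corrected calcium response at least 3 library SD above typical, normal starting fluorescence, not activating the receptor alone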;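 note: compound read alongside a low EC10 to EC30 dose of BAM8-22 agonist; peak minus trough fluorescence over baseline measured at the second addition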
Target sequence (Q96LB2 whole entry, looked up): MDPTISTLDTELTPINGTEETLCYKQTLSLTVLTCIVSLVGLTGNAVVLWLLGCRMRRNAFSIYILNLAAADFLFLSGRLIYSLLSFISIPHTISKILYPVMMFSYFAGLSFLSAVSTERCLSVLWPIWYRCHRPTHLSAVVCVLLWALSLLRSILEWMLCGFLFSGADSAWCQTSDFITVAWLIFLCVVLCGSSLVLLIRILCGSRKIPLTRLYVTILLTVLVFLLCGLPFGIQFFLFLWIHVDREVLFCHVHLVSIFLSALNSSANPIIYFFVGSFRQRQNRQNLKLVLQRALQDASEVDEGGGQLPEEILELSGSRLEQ
MrgX1 antag: blocks BAM8-22 activation of human MrgX1 receptor. Q96LB2. MRGX1-HEK293 calcium flux, Fluo-4, BAM8-22 antagonism; active compounds read low. B-score at 10 µM. 310,000 compounds, 1.3% hits. AID 588676;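 active = calcium-response B-score plate-corrected more than 3 library SD below zero, starting fluorescence within 5 deviations, no agonist response on first addition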;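 note: peak minus trough fluorescence over baseline after final BAM8-22 challenge near maximal dose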
MrgX1 ag: agonists of human MrgX1 receptor; Q96LB2; MrgX1-HEK293 cells, Fluo-4 calcium fluorescence, agonist mode; active compounds read high; B-score at 10 µM; AID 588627; 310,000 compounds, 0.44% hits;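 active = calcium response B-score plate-corrected fluorescence ratio at least 3 library SD, with starting fluorescence B-score inside 5 SD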
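Material: HEK293 cells stably expressing human MrgX1 receptor | Quantity: 15,000 cells per well | Times: Cells plated overnight, dye loaded 0.5 h 37 °C, 0.5 h room temperature | Measured by: Kinetic Fluo-4 NW fluorescence of intracellular calcium | Control set: Positive and negative controls per plate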
RGS4 pot: potentiators or activators of RGS4 | HEK293 M3R/inducible RGS4, carbachol calcium flux Fluo4; active compounds read low | B-score at 10 µM | 310,000 compounds, 0.92% hits;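 active = B-score of the integrated calcium signal more than 4 SD below the library mean, with starting fluorescence not abnormally high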;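 note: negative B-score means reduced calcium response which marks RGS4 activation or potentiation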
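Reagent: ECmax carbachol challenge; Test system: M3R-expressing HEK293 line, RGS4 induced by doxycycline; Schedule: overnight RGS4 induction, 30 min dye load 37 °C, 20 min compound RT; Detection: calcium dye Fluo4 fluorescence; Read-out: Agonist-evoked peak-minus-minimum fluorescence over baseline, integrated ratio, B score.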
The depositor's hits bear a star. Only some compounds are listed: those with a hit (about 3.5% of all), similar ones and a draw of the others.

What do the screens show for `CCOC(=O)C1=C(C)N=c2s/c(=C/c3cccc([N+](=O)[O-])c3O)c(=O)n2C1c1ccc(OC)cc1OC` (centres undefined)?
RGS4 inh: inactive; MrgX1 allo act: inactive; MrgX1 antag: inactive; MrgX1 ag: inactive; RGS4 pot: -8.4*

Results for CCn1c(SCC(=O)c2ccccc2)nnc1-c1cccs1 ?
RGS4 inh: inactive; MrgX1 allo act: inactive; MrgX1 antag: inactive; MrgX1 ag: inactive; RGS4 pot: inactive

How did O=C(NC(C(=O)N/N=C/c1ccncc1)c1n[nH]c(=O)c2ccccc12)c1ccccc1 (centres undefined) do in these assays?
RGS4 inh: inactive; MrgX1 allo act: inactive; MrgX1 antag: inactive; MrgX1 ag: inactive; RGS4 pot: inactive

What do the screens show for `COc1ccc(C(=O)NCC(=O)NCC(=O)OCC(=O)c2ccc(C)cc2)cc1`?
RGS4 inh: inactive; MrgX1 allo act: inactive; MrgX1 antag: inactive; MrgX1 ag: inactive; RGS4 pot: inactive

Results for Cc1sc(-n2c(C)cc(/C=C3\SC(=S)NC3=O)c2C)c(C#N)c1C ?
RGS4 inh: inactive; MrgX1 allo act: inactive; MrgX1 antag: -7.4*; MrgX1 ag: inactive; RGS4 pot: -11*

How did COC(=O)c1ccccc1NC(=O)COc1ccccc1 do in these assays?
RGS4 inh: inactive; MrgX1 allo act: inactive; MrgX1 antag: inactive; MrgX1 ag: inactive; RGS4 pot: inactive

How did Cc1ccc(/C=C2\SC(=S)N(C3CCS(=O)(=O)C3)C2=O)o1 (centres undefined) do in these assays?
RGS4 inh: inactive; MrgX1 allo act: inactive; MrgX1 antag: inactive; MrgX1 ag: inactive; RGS4 pot: inactive

Results for CCC(C)[C@H]1CNC(=S)N1CCc1cc(C(F)(F)F)cc(C(F)(F)F)c1 (some centres undefined) ?
RGS4 inh: inactive; MrgX1 allo act: inactive; MrgX1 antag: -5.2*; MrgX1 ag: inactive; RGS4 pot: inactive

Results for Cc1cccc(-c2cc(C(=O)Nc3c(C)n(C)n(-c4ccccc4)c3=O)c3ccccc3n2)c1 ?
RGS4 inh: inactive; MrgX1 allo act: 6.6*; MrgX1 antag: inactive; MrgX1 ag: inactive; RGS4 pot: -8.5*

How did COC(=O)C1=C(O)/C(=C/c2cccc(OC)c2O)N=C1C do in these assays?
RGS4 inh: inactive; MrgX1 allo act: inactive; MrgX1 antag: inactive; MrgX1 ag: inactive; RGS4 pot: inactive

Results for CCCn1nc([N+](=O)[O-])c(C(C#N)c2nc3ccccc3s2)c(Cl)c1=O (centres undefined) ?
RGS4 inh: inactive; MrgX1 allo act: inactive; MrgX1 antag: inactive; MrgX1 ag: 29*; RGS4 pot: inactive

How did Cc1cc2nc(/C=C/c3nc4cc(C)c(C)cc4[nH]3)[nH]c2cc1C do in these assays?
RGS4 inh: inactive; MrgX1 allo act: inactive; MrgX1 antag: inactive; MrgX1 ag: inactive; RGS4 pot: inactive

What do the screens show for `O=C(NCCCn1ccnc1)/C(=C\c1cccnc1)NC(=O)c1ccccc1Br`?
RGS4 inh: inactive; MrgX1 allo act: inactive; MrgX1 antag: inactive; MrgX1 ag: inactive; RGS4 pot: inactive

Results for Cc1cccc(N2CCN(C(=O)c3ccc(-n4cncn4)c([N+](=O)[O-])c3)CC2)c1C ?
RGS4 inh: inactive; MrgX1 allo act: inactive; MrgX1 antag: -4.9*; MrgX1 ag: inactive; RGS4 pot: inactive

What do the screens show for `C=CCn1c(SCC(=O)Nc2sccc2C(N)=O)nc2sc(CC)cc2c1=O`?
RGS4 inh: inactive; MrgX1 allo act: inactive; MrgX1 antag: inactive; MrgX1 ag: inactive; RGS4 pot: inactive

How did CC1CCCCN1C(=O)CSc1nc(C2CC2)nc2c1cnn2-c1ccccc1 (centres undefined) do in these assays?
RGS4 inh: inactive; MrgX1 allo act: inactive; MrgX1 antag: inactive; MrgX1 ag: inactive; RGS4 pot: -7*

How did COc1ccccc1NC(=O)C1CCCN(S(=O)(=O)c2ccccc2)C1 (centres undefined) do in these assays?
RGS4 inh: inactive; MrgX1 allo act: inactive; MrgX1 antag: inactive; MrgX1 ag: inactive; RGS4 pot: inactive

How did CCOC(=O)C1=C(C)N=c2s/c(=C/c3ccc(OCC(=O)O)cc3)c(=O)n2C1c1ccc(OC)cc1OC (centres undefined) do in these assays?
RGS4 inh: inactive; MrgX1 allo act: inactive; MrgX1 antag: inactive; MrgX1 ag: inactive; RGS4 pot: inactive

Results for O=Cc1c[nH]c2ccc(C(=O)c3ccccc3)cc12 ?
RGS4 inh: inactive; MrgX1 allo act: inactive; MrgX1 antag: inactive; MrgX1 ag: inactive; RGS4 pot: inactive

How did CCOC(=O)C1=C(C)N=c2s/c(=C/c3ccc(OCC(=O)O)cc3)c(=O)n2C1c1ccc(F)cc1 (centres undefined) do in these assays?
RGS4 inh: inactive; MrgX1 allo act: inactive; MrgX1 antag: inactive; MrgX1 ag: inactive; RGS4 pot: -8.3*

How did Cn1c(C(=O)Nc2ccc3c(c2)OCCO3)cc2c(=O)n(C)c3ccccc3c21 do in these assays?
RGS4 inh: inactive; MrgX1 allo act: inactive; MrgX1 antag: inactive; MrgX1 ag: inactive; RGS4 pot: -7.2*

What do the screens show for `CCCC(CCC)C(=O)Nc1cccc(-c2cn3c(n2)SCC3)c1`?
RGS4 inh: inactive; MrgX1 allo act: inactive; MrgX1 antag: inactive; MrgX1 ag: inactive; RGS4 pot: inactive

What do the screens show for `CCn1c(C)c(C(C)=O)cc(C#N)c1=O`?
RGS4 inh: inactive; MrgX1 allo act: inactive; MrgX1 antag: inactive; MrgX1 ag: inactive; RGS4 pot: inactive

What do the screens show for `O=c1ccnc(Sc2ncccc2[N+](=O)[O-])[nH]1`?
RGS4 inh: inactive; MrgX1 allo act: inactive; MrgX1 antag: -5*; MrgX1 ag: inactive; RGS4 pot: inactive

Results for OC(CNCc1ccc(F)cc1)(c1ccc(F)cc1)c1ccc(F)cc1 ?
RGS4 inh: inactive; MrgX1 allo act: inactive; MrgX1 antag: inactive; MrgX1 ag: inactive; RGS4 pot: inactive

How did Cc1oc(-c2ccccc2F)nc1CS(=O)(=O)CC(=O)NCCN(C)C1CCCCC1 do in these assays?
RGS4 inh: inactive; MrgX1 allo act: inactive; MrgX1 antag: -5.7*; MrgX1 ag: inactive; RGS4 pot: inactive

How did CCCc1cc(=O)oc2cc(OC(=O)CN3C(=O)NC4(CCCC4)C3=O)ccc12 do in these assays?
RGS4 inh: inactive; MrgX1 allo act: inactive; MrgX1 antag: -8.6*; MrgX1 ag: inactive; RGS4 pot: inactive

Results for Cc1nn(-c2ccccc2)c(N2CCCC2)c1/C=N/NC(=O)c1ccccc1O ?
RGS4 inh: inactive; MrgX1 allo act: inactive; MrgX1 antag: -7.2*; MrgX1 ag: inactive; RGS4 pot: inactive

Results for COc1ccccc1OCCn1cc(C(=O)c2ccco2)c2ccccc21 ?
RGS4 inh: inactive; MrgX1 allo act: inactive; MrgX1 antag: inactive; MrgX1 ag: inactive; RGS4 pot: -7.4*

What do the screens show for `CCCc1cc(C(=O)Nc2ccc(C(=O)c3ccc(C)cc3)cc2)n(C)n1`?
RGS4 inh: inactive; MrgX1 allo act: inactive; MrgX1 antag: inactive; MrgX1 ag: inactive; RGS4 pot: -7.4*

From PubChem
